Apaf-1 act: activators of human Apaf-1 apoptosome; O14727; Apaf-1 apoptosome caspase-3 activation, DEVD-Rh110 fluorescence; hits give low values; activity change, negative = activation, % at 20 µM; 330,000 tested, 0.31% active; AID 489031;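 active = activity change at or below -40% at 20 µM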
Target sequence (O14727 whole entry, looked up): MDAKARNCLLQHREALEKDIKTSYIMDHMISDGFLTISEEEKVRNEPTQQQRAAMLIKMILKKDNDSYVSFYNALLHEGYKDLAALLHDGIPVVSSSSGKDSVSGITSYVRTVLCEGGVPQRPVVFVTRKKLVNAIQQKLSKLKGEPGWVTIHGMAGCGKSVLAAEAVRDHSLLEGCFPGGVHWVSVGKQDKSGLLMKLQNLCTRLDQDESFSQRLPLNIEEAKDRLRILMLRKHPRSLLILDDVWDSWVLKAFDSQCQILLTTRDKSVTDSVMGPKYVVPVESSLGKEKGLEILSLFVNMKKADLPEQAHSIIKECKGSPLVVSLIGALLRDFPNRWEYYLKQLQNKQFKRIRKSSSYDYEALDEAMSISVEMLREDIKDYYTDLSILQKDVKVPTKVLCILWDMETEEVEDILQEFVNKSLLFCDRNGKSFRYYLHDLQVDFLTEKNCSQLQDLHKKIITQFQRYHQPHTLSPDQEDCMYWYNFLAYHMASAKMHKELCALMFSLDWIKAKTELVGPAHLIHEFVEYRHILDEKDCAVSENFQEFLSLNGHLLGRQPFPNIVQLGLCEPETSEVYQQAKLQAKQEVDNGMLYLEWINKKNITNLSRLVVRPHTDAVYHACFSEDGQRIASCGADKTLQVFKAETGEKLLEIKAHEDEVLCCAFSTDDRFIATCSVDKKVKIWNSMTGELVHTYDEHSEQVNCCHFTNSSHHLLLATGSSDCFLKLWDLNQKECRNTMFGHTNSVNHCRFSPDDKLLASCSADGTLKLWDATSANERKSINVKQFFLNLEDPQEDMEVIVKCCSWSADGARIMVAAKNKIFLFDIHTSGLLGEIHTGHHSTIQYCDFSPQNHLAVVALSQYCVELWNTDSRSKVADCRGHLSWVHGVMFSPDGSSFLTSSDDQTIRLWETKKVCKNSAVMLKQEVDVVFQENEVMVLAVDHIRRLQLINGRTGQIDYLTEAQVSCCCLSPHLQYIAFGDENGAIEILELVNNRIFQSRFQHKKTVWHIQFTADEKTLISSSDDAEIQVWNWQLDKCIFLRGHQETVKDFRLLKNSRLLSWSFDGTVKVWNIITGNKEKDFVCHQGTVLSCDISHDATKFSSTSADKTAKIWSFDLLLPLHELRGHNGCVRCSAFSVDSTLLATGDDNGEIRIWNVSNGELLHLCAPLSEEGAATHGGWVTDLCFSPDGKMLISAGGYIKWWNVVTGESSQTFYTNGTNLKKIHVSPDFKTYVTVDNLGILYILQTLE
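system = biochemical Apaf-1 apoptosome reconstitution | buffer or medium = 20 mM HEPES pH 7.5 with CHAPS, BSA | also added = dATP and cytochrome c as apoptosome triggers, (Z-DEVD)2-Rh110 substrate | incubation = 30 min compound preincubation and 50 min reaction, both room temperature | measured by = fluorescence, 540 nm emission, 480 nm excitation | read-out basis = Caspase-3 cleavage activity downstream of Apaf-1 activation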
Rh110 interf act: interferes with Rh110 fluorescence, flagging false Apaf-1 activators | shares compounds with Apaf-1 act | Rh110 fluorescence interference, quenched caspase reaction, Ex480/Em540 | fluorescence interference (activity change), % at 20 µM, hits read low | 980 tested, under 10 active | AID 504616;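 active = mean activity change at or below -40% when tested at 20 µM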
Apaf-1 act conf: Apaf-1 (human) activation, single-dose confirmed | shares compounds with Apaf-1 act | reconstituted apoptosome caspase-3 activity, DEVD-Rh110 fluorescence; hits give low values | activity change, negative = activation, % at 20 µM | 980 tested, 5% active | AID 504617;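 active = mean activity change at or below -40%, meaning activation of 40% or more, at 20 µM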
Apaf1 act interf: Apaf-1 activator counter-screen fluorescence artifact | shares compounds with Apaf-1 act | fluorescence interference counterscreen, Apaf-1 activator assay | EC50, µM | 55 tested, under 10 active | AID 588592; call rule not given here
Large screens that a line does not name were inactive (follow-up assays come after a bar, where shown). Only a sample is shown.

O=C(CSc1ccc2nnc(CCNC(=O)c3ccccc3)n2n1)Nc1ccccc1	Apaf-1 act -293.3 | Rh110 interf act inactive | Apaf-1 act conf inactive
C=CC(=O)Nc1ccc(Nc2nc(NC3CCC(N(C)C)CC3)nc3c2ncn3C(C)C)cc1 (configuration not stated)	none
COc1ccc(N)c2c1OCCC2=O	none
c1ccc(-c2noc(CN3CCN(c4cnccn4)CC3)n2)cc1	Apaf-1 act -92 | Rh110 interf act inactive | Apaf-1 act conf inactive
CC[C@@H](C)[C@@H]1CN([C@@H](C)CN2CCC[C@H]2CN2C(N)=NC[C@H]2CC(C)C)C(=N)N1CCc1ccc(Cl)c(Cl)c1	none
CCOC(=O)Nc1ccc2c(c1)N(C(=O)OCCN(C)C)c1ccccc1CC2	none
COc1ccc(S(=O)(=O)Nc2ccc(S(=O)(=O)N3CCOCC3)cc2)cc1	Apaf-1 act -64 | Rh110 interf act inactive | Apaf-1 act conf inactive
CCOC(=O)c1c(NC(=O)c2ccc(C)cc2)sc2c1CC(C)(C)NC2(C)C	none
Cc1ccccc1OCCNc1cc(N2CC(C)NC(C)C2)ccc1[N+](=O)[O-] (configuration not stated)	none
COc1ccc(OC)c(C2CC(=O)N3CN(c4cccc(Cl)c4)CSC3=C2C#N)c1 (configuration not stated)	none
CCOC(=O)N1CCN(C2=C(NS(=O)(=O)c3ccc(C)cc3)C(=O)c3ccccc3C2=O)CC1	none
CCSc1nnc2nc3[nH]c4c(C)cccc4c3nn12	Apaf-1 act -76 | Rh110 interf act inactive | Apaf-1 act conf inactive
COc1ccc(CC(=O)N(C)CC(=O)Nc2ccccc2Cl)cc1S(=O)(=O)N1CCOCC1	none
c1ccc(-c2sc3ccccc3c2-c2ccc(OCCN3CCCC3)cc2)cc1	none
CCN1CCN(Cc2ccc(NC(=O)c3cc(NC(=O)c4cc5cccc(OC)c5o4)cc(OC)c3)cc2C(F)(F)F)CC1	none
Cc1ccc(C(=O)N/C(=C\c2ccc(-c3ccccc3[N+](=O)[O-])o2)C(=O)NCCCN(C)C)cc1	none
Cc1cc(NC(=O)CCC(=O)N(CC(=O)NCC2CCCO2)Cc2ccc(F)cc2)no1 (configuration not stated)	Apaf-1 act -45.3 | Rh110 interf act inactive | Apaf-1 act conf inactive
COc1cc(-c2c(C#N)c(=O)[nH]c3c2c(C)nn3-c2ccccc2)ccc1O	none
C=CCN1C=C2C(=O)C(C)(OC(=O)CCC(=O)OC)C(=O)C(Br)=C2C=C1c1ccc(OC)cc1 (configuration not stated)	none
COc1ccc(/C(O)=C2/C(=O)C(=O)N(Cc3ccco3)C2c2cccs2)cc1 (configuration not stated)	Apaf-1 act -64 | Rh110 interf act inactive | Apaf-1 act conf inactive
COc1ccc(C2CC(c3ccc(OC)cc3)n3nc(NC(=O)c4ccco4)nc3N2)cc1 (configuration not stated)	Apaf-1 act -329.7 | Rh110 interf act inactive | Apaf-1 act conf inactive
O=C(NC1(O)C(=O)c2ccccc2C1=O)c1c(Cl)cccc1Cl	none
Oc1c(Br)cc(C=Nc2ccc3nc(-c4ccccc4)[nH]c3c2)c(O)c1Br	none
CCC(C)[C@H]1CN=C(N)N1CCc1cc(C(F)(F)F)cc(C(F)(F)F)c1 (some centres not stated)	none
Cc1cc(N(CCO)CCO)ccc1N=Nc1cc(F)ccc1F	none
CCCOc1cc(NCc2ccccc2)c2ncn(C(C)C)c2c1	none
Cc1ccc(C(=O)Nc2ccccn2)cc1S(=O)(=O)N1CCOCC1	none
COc1ccc(C2=NCN(c3ccc(C)cc3)C(=S)N2)cc1	Apaf-1 act -555 | Rh110 interf act inactive | Apaf-1 act conf inactive
O=C(NCCNc1ccc2ccccc2c1)c1cccn2c(=O)c3sccc3nc12	none
O=C1CC(CC(=O)N/N=C/c2ccccc2[N+](=O)[O-])=NN1	none
CCN1C(=O)C(C(=O)Nc2ccc(OC)cc2)C2CC1(C)Oc1ccccc12 (configuration not stated)	Apaf-1 act -542 | Rh110 interf act inactive | Apaf-1 act conf inactive
COc1ccc(-n2c(N)c(C(=O)NCc3ccco3)c3nc4ccccc4nc32)c(OC)c1	none
COc1ccccc1-n1c(N)c(C(=O)NCC2CCCO2)c2nc3ccccc3nc21 (configuration not stated)	none
CCn1c(=O)c2cc(C(=O)N(C)c3cc(C)ccc3OC)sc2c2ccccc21	none
CCOC(=O)N1CCN(S(=O)(=O)N2CCCC(C(=O)NCCCN3CCCCC3CC)C2)CC1 (configuration not stated)	Apaf-1 act -61 | Rh110 interf act inactive | Apaf-1 act conf inactive
COc1ccc(-n2c(NC(=O)c3ccco3)c(C#N)c3nc4ccccc4nc32)cc1	none
Cc1cc(C(=O)N/N=C2\CC(=O)c3ccccc32)c(C)n1-c1ccc(F)cc1	none
COC(=O)C1=C(C)N(Cc2ccccc2)C(=NCCc2c[nH]c3ccccc23)N[C@H]1c1cccc(C(F)(F)F)c1	none

Source: PubChem BioAssay
